Experimental data taken from ChEMBL document CHEMBL3992514, “Synthesis, biological characterisation and structure activity relationships of aromatic bisamidines active against Plasmodium falciparum” (Eur J Med Chem, 2017).

Assays:
HEK293 = assay: Cytotoxicity against HEK293 cells assessed as decrease in cell viability after 24 hrs by Alamar blue assay; format: ADME, cell-based; conditions: Homo sapiens, HEK293, 24 h
Plasmodium falciparum [1] = assay: Antiparasitic activity against drug-sensitive Plasmodium falciparum 3D7 infected in erythrocytes assessed as growth inhibition after 48 hrs by SYBR green 1 dye-based flow cytometry; format: functional, cell-based; conditions: 3D7, 48 h
[2] = Selectivity index, ratio of IC50 for HEK293 cells to IC50 for drug-resistant Plasmodium falciparum Dd2 infected in erythrocytes; conditions: human
Plasmodium falciparum [3] = assay: Antiparasitic activity against drug-resistant Plasmodium falciparum Dd2 infected in erythrocytes assessed as growth inhibition after 48 hrs by [3H]-hypoxanthine incorporation assay; format: functional, cell-based
[4] = Selectivity index, ratio of IC50 for HEK293 cells to IC50 for drug-sensitive Plasmodium falciparum 3D7 infected in erythrocytes; conditions: human
[5] = Cytotoxicity against HEK293 cells assessed as cell viability at 50 uM after 24 hrs by Alamar blue assay relative to control; format: cell-based; conditions: human, read-out: Activity
Procedure, shortened: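 HEK293 cells kept in DMEM with 10% FCS and 5 mM glutamine at 37 °C, 5% CO2; seeded at 1.5 × 10^3 cells per well, compound added immediately at 50 µM. After 24 h AlamarBlue added, incubated a further 21 h; resorufin fluorescence read at Ex 560/Em 590 nm. Triplicates over three independent experiments.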

[6] = Cmax in Sprague-Dawley albino rat at 1 mg/kg, po; format: ADME, organism-based; set-up: dose 1 mg/kg, route oral; conditions: in vivo
[7] = Half life in Sprague-Dawley albino rat at 1 mg/kg, po; format: ADME, organism-based; conditions: in vivo
[8] = Oral bioavailability in Sprague-Dawley albino rat at 1 mg/kg; format: ADME, organism-based; conditions: in vivo
Giardia intestinalis = assay: Antiparasitic activity against Giardia lamblia; format: functional; conditions: Giardia duodenalis
[9] = Half life in Swiss Webster mouse at 30 mg/kg, po; format: ADME, organism-based; conditions: in vivo
Leishmania sp. = assay: Antiparasitic activity against Leishmania spp.; format: functional
[10] = Oral bioavailability in Swiss Webster mouse at 30 mg/kg; format: ADME, organism-based; conditions: in vivo
[11] = Cmax in Swiss Webster mouse at 30 mg/kg, po; format: ADME, organism-based; set-up: dose 30 mg/kg, route oral; conditions: in vivo
Plasmodium vivax = assay: Antimalarial activity against hypnozoite-stage Plasmodium vivax in infected patient assessed as cure rate at 100 mg, po bid administered for 5 days measured every 12 hrs up to day 7, and on day 10, 14, 21, and 28 by Giemsa staining-based assay relative to control; format: functional
Plasmodium falciparum [12] = assay: Antimalarial activity against Plasmodium falciparum in infected patient assessed as cure rate at 100 mg, po bid administered for 5 days measured every 12 hrs up to day 7, and on day 10, 14, 21, and 28 by Giemsa staining-based assay relative to control; format: functional

SMILES	IC50 (HEK293) [µM]	IC50 (Plasmodium falciparum [1]) [µM]	selectivity ratio [2]	IC50 (Plasmodium falciparum [3]) [µM]	selectivity ratio [4]	other results
Cc1c(-c2ccc(C(=N)N)cc2)oc(-c2ccc(C(=N)N)cc2)c1C	74	0.033	1230	0.06	2240	–
N=C(N)c1ccc(-c2cc(CC(=O)NCCN3CCCCC3)c(-c3ccc(C(=N)N)cc3)o2)cc1	> 50	> 10	–	> 10	–	–
CCN(CC)CCN=C(Nc1ccc(C(=N)N)cc1)Nc1ccc(C(=N)N)cc1	> 50	> 10	–	> 10	–	–
Cc1c(-c2ccc(C(=N)NO)cc2)oc(-c2ccc(C(=N)NO)cc2)c1C	> 50	> 1	> 10	7.15	–	–
CCCOCc1c(-c2ccc(C(=N)N)cc2)oc(-c2ccc(C(=N)N)cc2)c1Cl	–	0.09	–	0.14	–	viability at 24 h, 50 µM [5]: 1%
N=C(N)c1ccc(-c2cc(CC(=O)N3CCN(CCO)CC3)c(-c3ccc(C(=N)N)cc3)o2)cc1	> 50	> 10	–	> 10	–	–
COCc1c(-c2ccc(C(=N)N)cc2)oc(-c2ccc(C(=N)N)cc2)c1COC	> 50	1.04	> 56	0.9	> 48	–
CN(C)CCCCNC(=O)Cc1cc(-c2ccc(C(=N)N)cc2)oc1-c1ccc(C(=N)N)cc1	> 50	> 10	–	> 10	–	–
Cc1c(-c2ccc(C(=N)NC(C)C)cc2)oc(-c2ccc(C(=N)NC(C)C)cc2)c1C	309	0.038	3430	0.09	8130	–
CCOC(=O)Cc1cc(-c2ccc(C(=N)N)cc2)oc1-c1ccc(C(=N)N)cc1	232	0.22	270	0.86	1060	–
CN(C)C(=O)Cc1cc(-c2ccc(C(=N)N)cc2)oc1-c1ccc(C(=N)N)cc1	> 50	5.76	> 13	3.83	> 8	–
CN(C)CCNC(=O)Cc1cc(-c2ccc(C(=N)N)cc2)oc1-c1ccc(C(=N)N)cc1	> 50	> 10	–	> 10	–	–
N=C(N)c1ccc(-c2cc(CC(=O)NCCC(c3ccccc3)c3ccccc3)c(-c3ccc(C(=N)N)cc3)o2)cc1	> 50	1.4	> 34	1.47	> 36	–
Cc1c(-c2ccc(C(=N)NCC(C)C)cc2)oc(-c2ccc(C(=N)NCC(C)C)cc2)c1C	33.1	0.038	220	0.15	870	–
CCNC(=N)c1ccc(-c2oc(-c3ccc(C(=N)NCC)cc3)c(C)c2C)cc1	33.3	0.02	1110	0.03	1660	–
CC(C)OCc1c(-c2ccc(C(=N)N)cc2)oc(-c2ccc(C(=N)N)cc2)c1COC(C)C	> 50	1.08	> 42	1.2	> 46	–
CN1CCN(C(=O)Cc2cc(-c3ccc(C(=N)N)cc3)oc2-c2ccc(C(=N)N)cc2)CC1	> 50	> 10	–	> 10	–	–
CSCCCNC(=O)Cc1cc(-c2ccc(C(=N)N)cc2)oc1-c1ccc(C(=N)N)cc1	> 50	6.61	> 10	5.43	> 7	–
N=C(N)c1ccc(-c2cc(CC(=O)NCCCc3ccccc3)c(-c3ccc(C(=N)N)cc3)o2)cc1	> 50	0.77	> 30	1.67	> 65	–
CN(C)CCCNC(=O)Cc1cc(-c2ccc(C(=N)N)cc2)oc1-c1ccc(C(=N)N)cc1	> 50	> 10	–	> 10	–	–
CN(C)CCN=C(Nc1ccc(C(=N)N)cc1)Nc1ccc(C(=N)N)cc1	> 50	> 10	–	> 10	–	–
N=C(N)c1ccc(NC(=O)Nc2ccc(C(=N)N)cc2)cc1	266	0.046	–	0.21	5780	–
N=C(N)c1ccc(-c2cc(CC(=O)N3CCN(c4ncccn4)CC3)c(-c3ccc(C(=N)N)cc3)o2)cc1	> 50	7.54	> 3	17.4	> 7	–

SMILES	IC50 (HEK293) [µM]	IC50 (Plasmodium falciparum [1]) [µM]	selectivity ratio [2]	IC50 (Plasmodium falciparum [3]) [µM]	selectivity ratio [4]	other results
N=C(N)c1ccc(-c2cc(CC(=O)N3CCN(C(=O)c4ccccc4)CC3)c(-c3ccc(C(=N)N)cc3)o2)cc1	> 50	> 10	–	> 10	–	–
N=C(N)c1ccc(-c2cc(CC(=O)NCC3CCCCC3)c(-c3ccc(C(=N)N)cc3)o2)cc1	> 50	–	> 20	2.42	–	–
N=C(N)c1ccc(-c2cc(CC(=O)NCCN3CCOCC3)c(-c3ccc(C(=N)N)cc3)o2)cc1	> 50	> 10	–	> 10	–	–
CSCCNC(=O)Cc1cc(-c2ccc(C(=N)N)cc2)oc1-c1ccc(C(=N)N)cc1	> 50	6.09	> 10	5.48	> 8	–
N=C(N)c1ccc(NC(=NCCN2CCCCC2)Nc2ccc(C(=N)N)cc2)cc1	> 50	> 10	–	> 10	–	–
COCc1c(-c2ccc(C(=N)N)cc2)oc(-c2ccc(C(=N)N)cc2)c1Cl	209	0.16	2320	0.09	1310	–
CONC(=N)c1ccc(-c2oc(-c3ccc(C(=N)NOC)cc3)c(C)c2C)cc1	> 50	> 1	> 5	10.6	–	–
N=C(N)c1ccc(-c2cc(CC(=O)N3CCCCC3)c(-c3ccc(C(=N)N)cc3)o2)cc1	> 50	5.13	–	–	> 9	–
CCOCc1c(-c2ccc(C(=N)N)cc2)oc(-c2ccc(C(=N)N)cc2)c1COCC	> 50	1.19	> 59	0.85	> 42	–
N=C(N)c1ccc(-c2cc(CC(=O)N3CCN(C(c4ccc(F)cc4)c4ccc(F)cc4)CC3)c(-c3ccc(C(=N)N)cc3)o2)cc1	> 50	1.7	> 8	6.63	> 30	–
CNC(=O)Cc1cc(-c2ccc(C(=N)N)cc2)oc1-c1ccc(C(=N)N)cc1	> 50	5.41	> 16	3.07	> 9	–
CCN(CC)CCNC(=O)Cc1cc(-c2ccc(C(=N)N)cc2)oc1-c1ccc(C(=N)N)cc1	> 50	> 10	–	> 10	–	–
N=C(N)c1ccc(-c2cc(CC(=O)NCC(c3ccccc3)c3ccccc3)c(-c3ccc(C(=N)N)cc3)o2)cc1	> 50	1.39	> 35	1.43	> 36	–
CN1CCN(CCNC(=O)Cc2cc(-c3ccc(C(=N)N)cc3)oc2-c2ccc(C(=N)N)cc2)CC1	> 50	> 10	–	–	–	–
N=C(N)c1ccc(NC(=NCCc2ccccc2)Nc2ccc(C(=N)N)cc2)cc1	> 50	> 10	–	> 10	–	–
CCCOCc1c(-c2ccc(C(=N)N)cc2)oc(-c2ccc(C(=N)N)cc2)c1COCCC	> 50	0.39	> 128	0.31	> 161	–
N=C(N)c1ccc(-c2cc(CC(=O)N3CCOCC3)c(-c3ccc(C(=N)N)cc3)o2)cc1	> 50	> 10	–	> 10	–	–
CO/N=[14C](/N)c1ccc(-c2ccc(-c3ccc(/[14C](N)=N\OC)cc3)o2)cc1	–	–	–	–	–	Cmax [6]: 26.1 ng/mL; half-life [7]: 0.9 h; bioavailability [8]: 11%
N=C(N)c1ccc(-c2cc(CC(=O)NCCCO)c(-c3ccc(C(=N)N)cc3)o2)cc1	> 50	> 10	> 3	22.2	–	–
N=C(N)c1ccc(-c2cc(CC(=O)N3CCN(C(c4ccccc4)c4ccccc4)CC3)c(-c3ccc(C(=N)N)cc3)o2)cc1	> 50	1.43	> 10	5.33	> 35	–
N=C(N)c1ccc(-c2cc(CC(=O)NCCc3ccccc3)c(-c3ccc(C(=N)N)cc3)o2)cc1	> 50	1.18	> 42	1.19	> 42	–
N=C(N)c1ccc(-c2ccc(-c3ccc(C(=N)N)cc3)o2)cc1 [FURAMIDINE]	178	0.011	–	0.05	–	IC50 (Giardia intestinalis): 0.2 µM; half-life [9]: 107 h; IC50 (Leishmania sp.): 2.8 µM; bioavailability [10]: 0.2%; Cmax [11]: 8 nM
CONC(=N)c1ccc(-c2ccc(-c3ccc(C(=N)NOC)cc3)o2)cc1 [PAFURAMIDINE]	–	–	–	–	–	Activity (Plasmodium vivax): >95%; Activity (Plasmodium falciparum [12]): >95%
